Data on 43 compounds can be found in ChEMBL document CHEMBL1130042, “Structure-activity relationships of N2-aryl-3-(isoxazolylsulfamoyl)-2-thiophenecarboxamides as selective endothelin receptor-A antagonists” (J Med Chem, 1997).

Series [1] deals with T1, Endothelin receptor type B (Homo sapiens, UniProt P24530).
T1 sequence (P24530 whole entry): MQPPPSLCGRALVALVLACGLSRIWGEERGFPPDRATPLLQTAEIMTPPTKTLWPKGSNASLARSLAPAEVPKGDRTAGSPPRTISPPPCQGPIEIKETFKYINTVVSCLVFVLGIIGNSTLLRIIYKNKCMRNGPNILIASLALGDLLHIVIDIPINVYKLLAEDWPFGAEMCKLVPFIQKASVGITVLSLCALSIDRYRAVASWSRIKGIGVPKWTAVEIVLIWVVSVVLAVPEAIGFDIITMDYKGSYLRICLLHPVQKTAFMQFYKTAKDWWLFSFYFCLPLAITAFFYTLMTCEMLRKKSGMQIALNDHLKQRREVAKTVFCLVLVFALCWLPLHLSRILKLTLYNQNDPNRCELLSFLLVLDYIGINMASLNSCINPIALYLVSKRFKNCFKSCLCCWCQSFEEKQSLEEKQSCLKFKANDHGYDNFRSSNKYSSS
As to the kind of experiment: In vitro inhibition of endothelin binding to human Endothelin B receptor using [125I]-labeled ET-1 competition assay. An outline of the steps: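 Membranes (0.75 mg/tube) from COS 7 cells transfected with human ETB. Buffer 30 mM HEPES pH 7.4, 150 mM NaCl, 5 mM MgCl2, 0.05% bacitracin, final 0.25% DMSO. Tracer 4 pM [125I]ET-1, nonspecific binding with 100 nM ET-1. Incubated 16–18 h at 24 °C, bound radioactivity gamma-counted. Run in triplicate.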

The target of another series is T2, Endothelin-1 receptor (Homo sapiens, UniProt P25101).
T2 sequence (P25101 whole entry): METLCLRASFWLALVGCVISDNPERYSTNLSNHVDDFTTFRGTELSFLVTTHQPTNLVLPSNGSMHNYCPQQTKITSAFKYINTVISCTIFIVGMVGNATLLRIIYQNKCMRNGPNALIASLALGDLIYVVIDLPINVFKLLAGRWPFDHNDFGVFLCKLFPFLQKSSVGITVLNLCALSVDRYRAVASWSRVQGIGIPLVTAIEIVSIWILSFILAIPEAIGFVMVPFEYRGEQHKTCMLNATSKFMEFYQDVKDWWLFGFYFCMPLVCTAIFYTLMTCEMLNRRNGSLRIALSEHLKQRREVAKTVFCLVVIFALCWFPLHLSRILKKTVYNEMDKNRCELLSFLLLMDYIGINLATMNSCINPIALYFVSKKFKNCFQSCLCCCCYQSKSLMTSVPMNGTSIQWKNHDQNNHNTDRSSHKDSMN
The experiment in a line: In vitro inhibition of endothelin binding to human Endothelin A receptor using [125I]-labeled ET-1 competition assay. An outline of the steps:
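Membranes from confluent TE 671 cells (endogenous human ETA), DNase-treated, 3 mg/tube. Buffer 30 mM HEPES pH 7.4, 150 mM NaCl, 5 mM MgCl2, 0.05% bacitracin, final 0.25% DMSO. Tracer 4 pM [125I]ET-1, nonspecific binding with 100 nM ET-1. Incubated 16–18 h at 24 °C, centrifuged, bound radioactivity gamma-counted. Run in triplicate.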

The subject of a further series is Rattus norvegicus. As to the kind of experiment: % inhibition of ET-1 induced pressor response in conscious rats 30 min after intravenous administration of 15 mg/kg of the compound. The note with it: 0.5 h. The class given is functional. In short, it runs like this: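 Conscious rats rested 60 min in a restrainer. Autonomic blockade by iv atropine methyl nitrate (3 mg/kg) plus propranolol (2 mg/kg). Vehicle was 1 M Tris base or sodium bicarbonate. Control iv bolus ET-1 challenge ([…]), antagonist iv bolus once MAP returned to baseline, second ET-1 challenge 30 min later. Inhibition = 100 × (control − antagonist max pressor response)/control max pressor response.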

Series [2] in a line: Compound at dose 60 mg/kg was administered to rats and Serum half life was determined; range = 2.5-3 h. Type of series: ADME, organism-based. The arrangement: dose 60 mg/kg. To be noted: rat.
A short description of series [3]: Compound at dose 60 mg/kg was administered to rats and Serum half life was determined. Type of series: ADME, organism-based. The arrangement: dose 60 mg/kg. The note with it: rat.

Molecules are shown by their SMILES.

As for `Cc1ccc(NC(=O)c2sccc2S(=O)(=O)Nc2onc(C)c2C)cc1`, the IC50 (usually the concentration that gives 50% inhibition) stood at 67600 nM in series [1] and 32 nM on Endothelin-1 receptor.

`Cc1noc(NS(=O)(=O)c2ccsc2C(=O)Nc2cccc(C(=O)O)c2)c1Br` showed an IC50 in series [1] of 117000 nM.

In the case of `CC(=O)c1cc2c(cc1NC(=O)c1sccc1S(=O)(=O)Nc1onc(C)c1C)OCO2`, the IC50 in series [1] was more than 100000 nM; on Endothelin-1 receptor it was 31 nM.

Consider `Cc1cccc(NC(=O)c2sccc2S(=O)(=O)Nc2onc(C)c2Br)c1`, for which the results for the IC50 (in series [1]; on Endothelin-1 receptor) were 67400 nM and 104 nM, respectively.

On to `Cc1noc(NS(=O)(=O)c2ccsc2C(=O)Nc2cc3c(cc2CCCO)OCO3)c1Cl`, for which the IC50 was determined as 9080 nM in series [1] and 6 nM at Endothelin-1 receptor.

As for `Cc1ccc(NC(=O)c2sccc2S(=O)(=O)Nc2onc(C)c2Cl)cc1`, on Endothelin-1 receptor, the IC50 turned out to be 15 nM.

With `Cc1noc(NS(=O)(=O)c2ccsc2C(=O)Nc2ccc(C(C)C)cc2)c1Br`, the IC50 in series [1] was determined as 4370 nM; at Endothelin-1 receptor it was 20 nM.

In series [1], `Cc1noc(NS(=O)(=O)c2ccsc2C(N)=O)c1Br` displayed an IC50 of more than 100000 nM.

On to `Cc1noc(NS(=O)(=O)c2ccsc2C(=O)N(C)c2ccccc2)c1Br`, for which the IC50 in series [1] is more than 100000 nM; at Endothelin-1 receptor, 1910 nM.

The compound `Cc1cc2c(cc1NC(=O)c1sccc1S(=O)(=O)Nc1onc(C)c1Cl)OCO2` came in with a concentration for half-maximal inhibition (IC50) in series [1] of 35500 nM.

As to `Cc1noc(NS(=O)(=O)c2ccsc2C(=O)Nc2cc3c(cc2CC#N)OCO3)c1Cl`, the IC50 in series [1] was 25700 nM; at Endothelin-1 receptor, 3.8 nM.

In the case of `CCc1ccc(NC(=O)c2sccc2S(=O)(=O)Nc2onc(C)c2Br)cc1`, the IC50 in series [1] is 7410 nM; at Endothelin-1 receptor, 17 nM.

As to `COc1ccc(NC(=O)c2sccc2S(=O)(=O)Nc2onc(C)c2Br)cc1`, the IC50 turned out to be 30200 nM in series [1] and 24 nM at Endothelin-1 receptor.

Take `COc1ccc(NC(=O)c2sccc2S(=O)(=O)Nc2onc(C)c2Cl)c(C)c1`: the IC50 in series [1] was found to be 14000 nM; on Endothelin-1 receptor, 2.6 nM.

Regarding `COc1ccc(NC(=O)c2sccc2S(=O)(=O)Nc2onc(C)c2Cl)c(OC)c1`, the figures for the IC50 (in series [1]; on Endothelin-1 receptor) were 51900 nM and 15 nM, respectively.

Take `COc1cccc(NC(=O)c2sccc2S(=O)(=O)Nc2onc(C)c2Br)c1`: the figures for the IC50 (in series [1]; at Endothelin-1 receptor) were 63100 nM and 85 nM, respectively.

Regarding `CCC(C)c1ccc(NC(=O)c2sccc2S(=O)(=O)Nc2onc(C)c2Br)cc1` (stereo not drawn), the concentration for half-maximal inhibition (IC50) in series [1] came to 5890 nM; at Endothelin-1 receptor, 54 nM.

As for `Cc1noc(NS(=O)(=O)c2ccsc2C(=O)NCc2ccccc2)c1Br`, the IC50 in series [1] worked out at 97700 nM; at Endothelin-1 receptor, 229 nM.

As for `Cc1noc(NS(=O)(=O)c2ccsc2C(=O)Nc2cccc(O)c2)c1Br`, the figures for the IC50 (in series [1]; at Endothelin-1 receptor) were 67500 nM and 146 nM, respectively.

With `CC(=O)c1cc2c(cc1NC(=O)c1sccc1S(=O)(=O)Nc1onc(C)c1Cl)OCO2`, at 15 mg/kg the inhibition in vivo with Rattus norvegicus was 18%. Further, the half-life (commonly the time in which the quantity being followed falls by half) in series [2] is 3 h. Moreover, the values for the IC50 (in series [1]; on Endothelin-1 receptor) were 32600 nM and 10 nM, respectively.

Take `Cc1ccc(NC(=O)c2sccc2S(=O)(=O)Nc2onc(C)c2Br)cc1`: the IC50 turned out to be 9120 nM in series [1] and 12 nM on Endothelin-1 receptor.

Consider `Cc1nnc(NC(=O)c2sccc2S(=O)(=O)Nc2onc(C)c2Cl)s1`, for which the values for the IC50 (in series [1]; on Endothelin-1 receptor) were more than 100000 nM and 1290 nM, respectively.

For `Cc1noc(NS(=O)(=O)c2ccsc2C(=O)Nc2cc3c(cc2OCCO)OCO3)c1Cl`, the IC50 in series [1] is 14400 nM; at Endothelin-1 receptor it was 5.1 nM.

As to `Cc1noc(NS(=O)(=O)c2ccsc2C(=O)Nc2cc3c(cc2CC(=O)N(C)C)OCO3)c1Cl`, the IC50 on Endothelin-1 receptor worked out at 9.3 nM.

Turning to `Cc1noc(NS(=O)(=O)c2ccsc2C(=O)Nc2ccc(O)nn2)c1Br`, the IC50 at Endothelin-1 receptor is 65 nM. This IC50 lies about 7-fold higher than the previous one.

`CCCCc1ccc(NC(=O)c2sccc2S(=O)(=O)Nc2onc(C)c2Br)cc1`: the IC50 in series [1] was determined as 6170 nM; on Endothelin-1 receptor it was 200 nM.

As for `Cc1noc(NS(=O)(=O)c2ccsc2C(=O)Nc2ccc(-c3ccccc3)cc2)c1Br`, the IC50 in series [1] is 8710 nM; on Endothelin-1 receptor it was 977 nM.

As for `COC(=O)c1cc(OC)c(OC)cc1NC(=O)c1sccc1S(=O)(=O)Nc1onc(C)c1Cl`, the IC50 in series [1] was more than 100000 nM; on Endothelin-1 receptor, 549 nM.

For the compound `Cc1noc(NS(=O)(=O)c2ccsc2C(=O)Nc2ccccc2C(=O)O)c1Br`, the IC50 was 19500 nM in series [1] and 214 nM at Endothelin-1 receptor.

Consider `CC(=O)OCCOc1cc2c(cc1NC(=O)c1sccc1S(=O)(=O)Nc1onc(C)c1Cl)OCO2`, for which the IC50 was 15800 nM in series [1] and 6.1 nM on Endothelin-1 receptor.

For `COc1cccc(NCc2sccc2S(=O)(=O)Nc2onc(C)c2Br)c1`, the IC50 in series [1] is 7590 nM; on Endothelin-1 receptor, 933 nM.

In the case of `Cc1noc(NS(=O)(=O)c2ccsc2C(=O)Nc2cc3c(cc2C#N)OCO3)c1Cl`, testing at 15 mg/kg with Rattus norvegicus gave an inhibition in vivo of 20%. This compound also showed a half-life in series [3] of 2.5 h. Moreover, the half-inhibitory concentration (IC50) in series [1] was 40400 nM; on Endothelin-1 receptor, 3.4 nM.

Turning to `Cc1noc(NS(=O)(=O)c2ccsc2C(=O)Nc2ccc(C(C)(C)C)cc2)c1Br`, the values for the IC50 (in series [1]; on Endothelin-1 receptor) were 6920 nM and 47 nM, respectively.

With `COc1ccccc1NC(=O)c1sccc1S(=O)(=O)Nc1onc(C)c1Br`, the half-inhibitory concentration (IC50) in series [1] worked out at 61700 nM; at Endothelin-1 receptor it was 132 nM.

For `COc1cc(C#N)c(NC(=O)c2sccc2S(=O)(=O)Nc2onc(C)c2Cl)cc1OC`, the IC50 in series [1] was determined as 12200 nM; on Endothelin-1 receptor it was 3.9 nM.

`COc1cc(NC(=O)c2sccc2S(=O)(=O)Nc2onc(C)c2Cl)c(C(=O)O)cc1OC`: the IC50 in series [1] is more than 100000 nM; at Endothelin-1 receptor it was 1430 nM.

On to `Cc1ccccc1NC(=O)c1sccc1S(=O)(=O)Nc1onc(C)c1Br`, for which the IC50 in series [1] was more than 100000 nM; at Endothelin-1 receptor, 27 nM.

For the compound `Cc1ccc(NC(=O)c2sccc2S(=O)(=O)Nc2onc(C)c2Cl)c(O)c1`, the IC50 was 8240 nM in series [1] and 6.6 nM on Endothelin-1 receptor.

For the compound `Cc1cc(NC(=O)c2sccc2S(=O)(=O)Nc2onc(C)c2Cl)no1`, at Endothelin-1 receptor, the IC50 was found to be 57 nM.

As for `Cc1ccc(NC(=O)c2sccc2S(=O)(=O)Nc2onc(C)c2Cl)nc1`, the results for the IC50 (in series [1]; at Endothelin-1 receptor) were 44700 nM and 13 nM, respectively.

For `Cc1noc(NS(=O)(=O)c2ccsc2C(=O)Nc2ccccc2)c1Br`, the 50% inhibitory concentration (IC50) in series [1] came out at 77600 nM; on Endothelin-1 receptor it was 166 nM.

As to `Cc1noc(NS(=O)(=O)c2ccsc2C(=O)Nc2ccc3c(c2)OCO3)c1Br`, the half-maximal inhibitory concentration (IC50) stood at 10100 nM in series [1] and 19 nM at Endothelin-1 receptor.

Take `COc1cc(NC(=O)c2sccc2S(=O)(=O)Nc2onc(C)c2Cl)c(C(N)=O)cc1OC`: the IC50 in series [1] was found to be 61000 nM; on Endothelin-1 receptor, 10.8 nM.
